Data taken from ChEMBL document CHEMBL1122426, “Radioiodine-labeled N,N-dimethyl-N'-(2-hydroxy-3-alkyl-5-iodobenzyl)-1,3-propanediamines for brain perfusion imaging” (J Med Chem, 1983).

Experiments:
Rattus norvegicus [1] = species on record: Rattus norvegicus; experiment: Effect of specific activity of compound on biodistribution in rats liver 1 hr after injection at the dose of 2.5 mg value expressed in average % dose per organ; value may range from 17.1 to 20.7; format: ADME, organism-based; conditions: in vivo
Outline: (§1)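 Rats received an intravenous injection of the I-125 labeled diamine with added unlabeled carrier (6.25, 2.5, 0.25 or 0.025 mg per dose). At 1 h, organs were counted. Percent dose per organ came from comparing tissue radioactivity with diluted aliquots of the injected dose. Values are the average and range of 3 rats. Brain/blood ratio was taken from % dose per gram, calculated using mean organ weights (brain 1.65 g; blood 18 g).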

Rattus norvegicus [2] = experiment: Biodistribution of I-125 labeled compound in rat brain to blood ratio, 2 min after intravenous injection, value expressed in % dose per gram ratio; format: ADME, organism-based
Outline: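 Rats given I-125 diamine iv; tissue activity at 2 min or 1 h compared with diluted injected-dose aliquots. % dose per gram approximated as % dose per organ divided by mean organ weight (brain 1.65 g; blood 18 g). Ratio taken from the per-gram values.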

Rattus norvegicus [3] = species on record: Rattus norvegicus; experiment: Effect of specific activity of compound on biodistribution in rats brain 1 hr after injection at the dose of 2.5 mg value expressed in average % dose per organ; value may range from 2.13 to 2.36; format: ADME, organism-based; conditions: in vivo; outline: as §1
Rattus norvegicus [4] = species on record: Rattus norvegicus; experiment: Effect of specific activity of compound on biodistribution in rats brain to blood ratio 1 hr after injection at the dose of 0.25 mg value expressed in % dose per gram ratio; format: ADME, organism-based; outline: as §1
Rattus norvegicus [5] = species on record: Rattus norvegicus; experiment: Effect of specific activity of compound on biodistribution in rats thyroid after injection at the dose of 0.025 mg value expressed in average % dose per organ; value may range from 0.15 to 0.17; format: ADME, organism-based, Thyroid gland; conditions: in vivo; outline: as §1
[6] = Biodistribution of [125I]- compound in a monkey spleen. 1 hr after intravenous injection. the value expressed in %dose/gram; conditions: simiiformes, in vivo
Rattus norvegicus [7] = species on record: Rattus norvegicus; experiment: Effect of specific activity of compound on biodistribution in rats thyroid 1 hr after injection at the dose of 2.5 mg value expressed in average % dose per organ; value may range from 0.12 to 0.14; format: ADME, organism-based, Thyroid gland; conditions: in vivo; outline: as §1
Rattus norvegicus [8] = species on record: Rattus norvegicus; experiment: Effect of specific activity of compound on biodistribution in rats lungs 1 hr after injection at the dose of 0.25 mg value expressed in average % dose per organ; value may range from 12.0 to 20.3; format: ADME, organism-based, Lung; conditions: in vivo; outline: as §1
[9] = Biodistribution of [125I]- compound in a monkey bone. 1 hr after intravenous injection. the value expressed in %dose/gram; conditions: simiiformes, in vivo
[10] = Biodistribution of [125I]- compound in a monkey liver. 1 hr after intravenous injection. the value expressed in %dose/organ; conditions: simiiformes, in vivo
Rattus norvegicus [11] = species on record: Rattus norvegicus; experiment: Effect of specific activity of compound on biodistribution in rats lungs 1 hr after injection at the dose of 6.25 mg value expressed in average % dose per organ; value may range from 2.70 to 7.70; format: ADME, organism-based, Lung; conditions: in vivo; outline: as §1
Rattus norvegicus [12] = experiment: Biodistribution of I-125 labeled compound in rat heart, 2 min after intravenous injection. value expressed in average % dose per organ; value may range from 3.03 to 3.55; format: ADME, organism-based; conditions: in vivo
Rattus norvegicus [13] = species on record: Rattus norvegicus; experiment: Effect of specific activity of compound on biodistribution in rats liver 1 hr after injection at the dose of 0.25 mg value expressed in average % dose per organ; value may range from 8.01 to 9.52; format: ADME, organism-based; conditions: in vivo; outline: as §1
[14] = Biodistribution of [125I]- compound in a monkey heart. 1 hr after intravenous injection. the value expressed in %dose/gram; conditions: simiiformes, in vivo
[15] = Biodistribution of [125I]- compound in a monkey thyroid. 1 hr after intravenous injection. the value expressed in %dose/organ; conditions: simiiformes, in vivo
[16] = Biodistribution of [125I]- compound in a monkey lungs.1h after intravenous injection. the value expressed in %dose/gram; conditions: simiiformes, in vivo
[17] = Biodistribution of [125I]- compound in a monkey kidneys. 1 hr after intravenous injection. the value expressed in %dose/gram; conditions: simiiformes, in vivo
Rattus norvegicus [18] = experiment: Biodistribution of I-125 labeled compound in rat brain, 2 min after intravenous injection. value expressed in average % dose per organ; value may range from 1.71 to 1.95; format: ADME, organism-based; conditions: in vivo
Rattus norvegicus [19] = species on record: Rattus norvegicus; experiment: Effect of specific activity of compound on biodistribution in rats muscle 1 hr after injection at the dose of 6.25 mg value expressed in average % dose per organ; value may range from 11.5 to 12.9; format: ADME, organism-based, Muscle tissue; conditions: in vivo; outline: as §1
[20] = Biodistribution of [125I]- compound in a monkey kidneys. 1 hr after intravenous injection. the value expressed in%dose/organ; conditions: simiiformes, in vivo
Rattus norvegicus [21] = species on record: Rattus norvegicus; experiment: Effect of specific activity of compound on biodistribution in rats brain 1 hr after injection at the dose of 0.25 mg value expressed in average % dose per organ; value may range from 1.76 to 1.97; format: ADME, organism-based; conditions: in vivo; outline: as §1
[22] = Biodistribution of [125I]- compound in a monkey lungs.1h after intravenous injection. the value expressed in%dose/organ; conditions: simiiformes, in vivo
Rattus norvegicus [23] = species on record: Rattus norvegicus; experiment: Distribution coefficient at pH 7.4 in rat; format: ADME, organism-based
Outline: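 Octanol/buffer partition: I-125 labeled diamine mixed with 3 g each of 1-octanol and 0.1 M phosphate buffer at pH 7.0 or 7.4, vortexed 3× 1 min, centrifuged 5 min. Two 0.5 g samples of each layer counted. Value is cpm/g octanol over cpm/g buffer, usually repeated three times.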

[24] = Biodistribution of [125I]- compound in a monkey muscle. 1 hr after intravenous injection. the value expressed in%dose/organ; conditions: simiiformes, in vivo
Rattus norvegicus [25] = species on record: Rattus norvegicus; experiment: Effect of specific activity of compound on biodistribution in rats lungs 1 hr after injection at the dose of 2.5 mg value expressed in average % dose per organ; value may range from 5.89 to 8.67; format: ADME, organism-based, Lung; conditions: in vivo; outline: as §1
Rattus norvegicus [26] = experiment: Biodistribution of I-125 labeled compound in rat lungs, 1 hr after intravenous injection. value expressed in average % dose per organ; value may range from 10.6 to 15.1; format: ADME, organism-based, Lung; conditions: in vivo
Rattus norvegicus [27] = species on record: Rattus norvegicus; experiment: Effect of specific activity of compound on biodistribution in rats heart 1 hr after injection at the dose of 2.5 mg value expressed in average % dose per organ; value may range from 0.34 to 0.42; format: ADME, organism-based; conditions: in vivo; outline: as §1
Rattus norvegicus [28] = species on record: Rattus norvegicus; experiment: Effect of specific activity of compound on biodistribution in rats heart 1 hr after injection at the dose of 0.25 mg value expressed in average % dose per organ 0.69 to 0.74; format: ADME, organism-based; conditions: in vivo; outline: as §1
Rattus norvegicus [29] = species on record: Rattus norvegicus; experiment: Effect of specific activity of compound on biodistribution in rats muscle after injection at the dose of 0.025 mg value expressed in average % dose per organ; value may range from 11.6 to 12.9; format: ADME, organism-based, Muscle tissue; conditions: in vivo; outline: as §1
Rattus norvegicus [30] = experiment: Biodistribution of I-125 labeled compound in rat brain, 1 hr after intravenous injection. value expressed in average % dose per organ; value may range from 1.71 to 2.54; format: ADME, organism-based; conditions: in vivo
Rattus norvegicus [31] = species on record: Rattus norvegicus; experiment: Effect of specific activity of compound on biodistribution in rats muscle 1 hr after injection at the dose of 0.25 mg value expressed in average % dose per organ; value may range from 11.0 to 13.4; format: ADME, organism-based, Muscle tissue; conditions: in vivo; outline: as §1

Cc1cc(I)cc(CNCCCN(C)C)c1O
Average dose per organ (Rattus norvegicus [1]): 18.9%
Ratio (Rattus norvegicus [2]): 7.35%
Average dose per organ (Rattus norvegicus [3]): 2.21%
Ratio (Rattus norvegicus [4]): 22.8%
Average dose per organ (Rattus norvegicus [5]): 0.16%
Dose/g [6]: 0.267%
Average dose per organ (Rattus norvegicus [7]): 0.13%
Average dose per organ (Rattus norvegicus [8]): 15.2%
Dose/g [9]: 0.00168%
Dose per organ [10]: 19.7%
Average dose per organ (Rattus norvegicus [11]): 4.5%
Average dose per organ (Rattus norvegicus [12]): 3.23%
Average dose per organ (Rattus norvegicus [13]): 8.54%
Dose/g [14]: 0.218%
Dose per organ [15]: 0.333%
Dose/g [16]: 1.05%
Dose/g [17]: 0.602%
Average dose per organ (Rattus norvegicus [18]): 1.8%
Average dose per organ (Rattus norvegicus [19]): 12.3%
Dose per organ [20]: 16.1%
Average dose per organ (Rattus norvegicus [21]): 1.84%
Dose per organ [22]: 33%
Distribution coefficient (Rattus norvegicus [23]): 11.6
Dose per organ [24]: 17.3%
Average dose per organ (Rattus norvegicus [25]): 6.87%
Average dose per organ (Rattus norvegicus [26]): 11.7%
Average dose per organ (Rattus norvegicus [27]): 0.38%
Average dose per organ (Rattus norvegicus [28]): 0.72%
Average dose per organ (Rattus norvegicus [29]): 12.2%
Average dose per organ (Rattus norvegicus [30]): 2.02%
Average dose per organ (Rattus norvegicus [31]): 12.1%
